According to ChEMBL document CHEMBL1629635, “Effect of DNase and antibiotics on biofilm characteristics” (2009):
≈ marks a conversion by molar mass, not a printed value. Calls of active or inactive are those of the source. The rule behind the calls is not given here.

How the values were obtained:
[1] = test system: Streptococcus pyogenes; test: Bactericidal activity against Streptococcus pyogenes VT 59 assessed as eradication of pre-formed biofilm at 50 times MIC after 24 hrs by serial dilution; format: functional
Summary of the method: (§1)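 Preformed 24-h biofilms in 96-well plates got antibiotic at 50 times MIC, DNase I at 5 μg/ml, or both, for 24 h at 37°C. Wells were scraped into 1.0 ml of 0.15 M phosphate buffer pH 7.2, serially diluted and plated; result is log10 CFU/well. Mean ± SEM of three independent experiments, counts done in triplicate.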

[2] = test system: Pseudomonas aeruginosa; test: Bactericidal activity against Pseudomonas aeruginosa ATCC 27853 assessed as eradication of pre-formed biofilm at 1 to 10 times MIC after 24 hrs; format: functional, organism-based
Summary of the method: (§2)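 Biofilms were grown 24 h at 37°C in 96-well plates from a 24-h broth culture (inoculum 7.53 ± 0.22 log10 CFU/ml). […] Read-out was crystal-violet biomass (OD570) and CFU by serial dilution plating.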

[3] = test system: Escherichia coli; test: Bactericidal activity against Escherichia coli ATCC 25922 assessed as eradication of pre-formed biofilm at 50 times MIC after 24 hrs; format: functional
Summary of the method: (§3)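 24-h, 37°C 96-well biofilms were washed three times with 0.15 M phosphate buffer pH 7.2. They were treated 24 h at 37°C with antibiotic at 50 times MIC, alone or with DNase I at 5 μg/ml, in medium. Biomass: 0.1% crystal violet for 30 min at room temperature, water washes, ethanol-acetone (80:20) solubilization, absorbance at 570 nm.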

[4] = test system: Pseudomonas aeruginosa; test: Bactericidal activity against Pseudomonas aeruginosa ATCC 27853 assessed as eradication of pre-formed biofilm at 50 times MIC after 24 hrs; format: functional; summary of the method: as §3
[5] = test system: Klebsiella pneumoniae; test: Bactericidal activity against Klebsiella pneumoniae VT 1367 assessed as eradication of pre-formed biofilm at 50 times MIC after 24 hrs; format: functional; summary of the method: as §3
[6] = test system: Streptococcus pyogenes; test: Bactericidal activity against Streptococcus pyogenes VT 59 assessed as eradication of pre-formed biofilm at 1 to 10 times MIC after 24 hrs; format: functional, organism-based; summary of the method: as §2
[7] = test system: Staphylococcus aureus; test: Bactericidal activity against Staphylococcus aureus ATCC 29213 assessed as eradication of pre-formed biofilm at 1 to 10 times MIC after 24 hrs by serial dilution; format: functional, organism-based; summary of the method: as §2
[8] = test system: Acinetobacter baumannii; test: Antimicrobial activity against Acinetobacter baumannii VT 126 by broth microdilution method; format: functional
Summary of the method: (§4)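 MICs by broth microdilution following CLSI guidelines, in cation-adjusted Mueller-Hinton broth or Haemophilus test medium broth. Cultures were grown at 37°C without shaking.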

[9] = test system: Staphylococcus aureus; test: Bactericidal activity against Staphylococcus aureus ATCC 29213 assessed as eradication of pre-formed biofilm at 50 times MIC after 24 hrs; format: functional; summary of the method: as §3
[10] = test system: Staphylococcus aureus; test: Antimicrobial activity against Staphylococcus aureus ATCC 29213 by broth microdilution method; format: functional; summary of the method: as §4
[11] = test system: Haemophilus influenzae; test: Bactericidal activity against Haemophilus influenzae VT450-2006 assessed as eradication of pre-formed biofilm at 1 to 10 times MIC after 24 hrs; format: functional, organism-based; summary of the method: as §2
[12] = test system: Streptococcus pyogenes; test: Antimicrobial activity against Streptococcus pyogenes VT 59 by broth microdilution method; format: functional; summary of the method: as §4
[13] = test system: Staphylococcus aureus; test: Bactericidal activity against Staphylococcus aureus ATCC 29213 assessed as eradication of pre-formed biofilm at 50 times MIC after 24 hrs by serial dilution; format: functional; summary of the method: as §1
[14] = test system: Pseudomonas aeruginosa; test: Antimicrobial activity against Pseudomonas aeruginosa ATCC 27853 by broth microdilution method; format: functional; summary of the method: as §4
[15] = test system: Klebsiella pneumoniae; test: Bactericidal activity against Klebsiella pneumoniae VT 1367 assessed as eradication of pre-formed biofilm at 1 to 10 times MIC after 24 hrs; format: functional, organism-based; summary of the method: as §2
[16] = test system: Haemophilus influenzae; test: Bactericidal activity against Haemophilus influenzae VT450-2006 assessed as eradication of pre-formed biofilm at 50 times MIC after 24 hrs; format: functional; summary of the method: as §3
[17] = test system: Acinetobacter baumannii; test: Bactericidal activity against Acinetobacter baumannii VT 126 assessed as eradication of pre-formed biofilm at 50 times MIC after 24 hrs by serial dilution; format: functional; summary of the method: as §1
[18] = test system: Haemophilus influenzae; test: Bactericidal activity against Haemophilus influenzae VT450-2006 assessed as eradication of pre-formed biofilm at 50 times MIC after 24 hrs by serial dilution; format: functional; summary of the method: as §1
[19] = test system: Acinetobacter baumannii; test: Bactericidal activity against Acinetobacter baumannii VT 126 assessed as eradication of pre-formed biofilm at 50 times MIC after 24 hrs; format: functional; summary of the method: as §3
[20] = test system: Escherichia coli; test: Bactericidal activity against Escherichia coli ATCC 25922 assessed as eradication of pre-formed biofilm at 1 to 10 times MIC after 24 hrs; format: functional, organism-based; summary of the method: as §2
[21] = test system: Klebsiella pneumoniae; test: Bactericidal activity against Klebsiella pneumoniae VT 1367 assessed as eradication of pre-formed biofilm at 50 times MIC after 24 hrs by serial dilution; format: functional; summary of the method: as §1
[22] = test system: Acinetobacter baumannii; test: Bactericidal activity against Acinetobacter baumannii VT 126 assessed as eradication of pre-formed biofilm at 1 to 10 times MIC after 24 hrs; format: functional, organism-based; summary of the method: as §2
[23] = test system: Escherichia coli; test: Bactericidal activity against Escherichia coli ATCC 25922 assessed as eradication of pre-formed biofilm at 50 times MIC after 24 hrs by serial dilution; format: functional; summary of the method: as §1
[24] = test system: Haemophilus influenzae; test: Antimicrobial activity against Haemophilus influenzae VT450-2006 by broth microdilution method; format: functional; summary of the method: as §4
[25] = test system: Escherichia coli; test: Antimicrobial activity against Escherichia coli ATCC 25922 by broth microdilution method; format: functional; summary of the method: as §4
[26] = test system: Klebsiella pneumoniae; test: Antimicrobial activity against Klebsiella pneumoniae VT 1367 by broth microdilution method; format: functional; summary of the method: as §4
[27] = test system: Pseudomonas aeruginosa; test: Bactericidal activity against Pseudomonas aeruginosa ATCC 27853 assessed as eradication of pre-formed biofilm at 50 times MIC after 24 hrs by serial dilution; format: functional; summary of the method: as §1
[28] = test system: Streptococcus pyogenes; test: Bactericidal activity against Streptococcus pyogenes VT 59 assessed as eradication of pre-formed biofilm at 50 times MIC after 24 hrs; format: functional; summary of the method: as §3

Structure (SMILES) | log10cfu [1] | inhibition [2] | inhibition (INH) [3] [%] | inhibition (INH) [4] [%] | inhibition [6] | inhibition [7] | MIC [8] [µg/mL] | MIC [10] [µg/mL] | inhibition [11] | MIC [12] [µg/mL] | log10cfu [13] | MIC [14] [µg/mL] | inhibition [15] | log10cfu [17] | log10cfu [18] | inhibition [20] | log10cfu [21] | inhibition [22] | log10cfu [23] | MIC [24] [µg/mL] | also measured
CO[C@H]1/C=C/O[C@@]2(C)Oc3c(C)c(O)c4c(O)c(c(/C=N/N5CCN(C)CC5)c(O)c4c3C2=O)NC(=O)/C(C)=C\C=C\[C@H](C)[C@H](O)[C@@H](C)[C@@H](O)[C@@H](C)[C@H](OC(C)=O)[C@@H]1C [RIFAMPIN] | 6.44 | inactive | 10 | 10 | inactive | inactive | 8 (≈ 9.72 µM) | 0.25 (≈ 0.304 µM) | inactive | 0.25 (≈ 0.304 µM) | 7.5 | 16 (≈ 19.4 µM) | inactive | 8.15 | 8.14 | inactive | 8.5 | inactive | 8.58 | 0.8 (≈ 0.972 µM) | inhibition (INH) [5]: 10%; inhibition (INH) [9]: 10%; inhibition (INH) [16]: 10%; inhibition (INH) [19]: 10%; MIC [25]: 8 µg/mL (≈ 9.72 µM); MIC [26]: 16 µg/mL (≈ 19.4 µM); log10cfu [27]: 8.56; inhibition (INH) [28]: 10%
C[C@H]1COc2c(N3CCN(C)CC3)c(F)cc3c(=O)c(C(=O)O)cn1c23.C[C@H]1COc2c(N3CCN(C)CC3)c(F)cc3c(=O)c(C(=O)O)cn1c23.O [LEVOFLOXACIN] | 6.39 | inactive | 10 | 10 | inactive | inactive | 8 | 0.3 | inactive | 0.5 | 7.39 | 0.6 | inactive | 8.26 | 8.25 | inactive | 8.62 | inactive | 8.46 | 0.07 | inhibition (INH) [5]: 10%; inhibition (INH) [9]: 10%; inhibition (INH) [16]: 10%; inhibition (INH) [19]: 10%; MIC [25]: 0.035 µg/mL; MIC [26]: 0.15 µg/mL; log10cfu [27]: 8.69; inhibition (INH) [28]: 10%
CO/N=C(\C(=O)N[C@@H]1C(=O)N2C(C(=O)O)=C(COC(C)=O)CS[C@H]12)c1csc(N)n1 [CEFOTAXIME] | 8.2 | inactive | 10 | 10 | inactive | inactive | 1.5 (≈ 3.29 µM) | 3.8 (≈ 8.34 µM) | inactive | 0.03 (≈ 0.0659 µM) | 9.67 | 64 (≈ 141 µM) | inactive | 8.32 | 8.45 | inactive | 8.54 | inactive | 8.66 | 0.16 (≈ 0.351 µM) | MIC [25]: 1.5 µg/mL (≈ 3.29 µM); MIC [26]: 0.06 µg/mL (≈ 0.132 µM); log10cfu [27]: 8.68
CC1(C)S[C@@H]2[C@H](NC(=O)[C@H](N)c3ccccc3)C(=O)N2[C@H]1C(=O)O [AMPICILLIN] | 8.16 | inactive | 10 | 10 | inactive | inactive | 50 (≈ 143 µM) | 0.025 (≈ 0.0715 µM) | inactive | 0.25 (≈ 0.715 µM) | 9.51 | 128 (≈ 366 µM) | inactive | 8.29 | 8.44 | inactive | 8.33 | inactive | 8.55 | 0.5 (≈ 1.43 µM) | MIC [25]: 16 µg/mL (≈ 45.8 µM); MIC [26]: 64 µg/mL (≈ 183 µM); log10cfu [27]: 8.62
CC[C@H]1OC(=O)[C@H](C)[C@@H](O[C@H]2C[C@@](C)(OC)[C@@H](O)[C@H](C)O2)[C@H](C)[C@@H](O[C@@H]2O[C@H](C)C[C@H](N(C)C)[C@H]2O)[C@](C)(O)C[C@@H](C)CN(C)[C@H](C)[C@@H](O)[C@]1(C)O [AZITHROMYCIN] | 8.24 | inactive | – | – | inactive | inactive | – | 0.3 (≈ 0.401 µM) | inactive | 0.25 (≈ 0.334 µM) | 9.75 | – | inactive | – | 8.14 | inactive | – | inactive | – | 1 (≈ 1.34 µM) | inhibition (INH) [28]: 20%
